Experiments:
[1] = Cmax in healthy human plasma at 400 mg, po Bid for 1 week by LC-MS/MS analysis; type: ADME, organism-based; design: dose 400 mg, route oral
Procedure, shortened: (§1)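 Healthy volunteers (24–51 y) took raltegravir 400 mg twice daily for 1 week in a crossover with at least 3 days between arms, dosing ≥1 h before or 2 h after food. After a witnessed dose, blood was drawn at 1, 2, 4, 8 and 12 h, with meals from 1 h. Plasma was analysed by LC-MS-MS after acetonitrile precipitation, using noncompartmental linear-trapezoidal AUC and log10-transformed geometric means.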

[2] = Ctau in healthy human plasma at 400 mg, po Bid for 1 week by LC-MS/MS analysis; type: ADME, organism-based; conditions: read-out: Ctau; procedure, shortened: as §1
[3] = Plasma concentration in healthy human at 400 mg, po Bid for 1 week measured 12 hrs post dose by LC-MS/MS analysis; type: ADME, organism-based; procedure, shortened: as §1
[4] = AUC (0 to12 hrs) in healthy human at 400 mg, po Bid for 1 week by LC-MS/MS analysis; type: ADME, organism-based; design: dose 400 mg, time < 12 hr, route oral; conditions: plasma; procedure, shortened: as §1
[5] = AUC (0 to tau) in healthy human at 400 mg, po Bid for 1 week by LC-MS/MS analysis; type: ADME, organism-based; conditions: plasma; procedure, shortened: as §1
Homo sapiens [6] = experiment: AUC (0 to tau) in human at 400 mg, po Bid coadministered with atazanavir 400 mg, po qd for 1 week by LC-MS/MS analysis; type: ADME, organism-based, Plasma; conditions: in vivo, 168 h, in the assay text read “po qd” for “po Bid”
Procedure, shortened: (§2)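 Arm B of a crossover in healthy adults (24–51 y), separated from the other arm by at least 3 days. Subjects took raltegravir 400 mg plus atazanavir 400 mg once daily for 1 week in a semifasted state. Plasma was sampled over 24 h after a witnessed dose. Raltegravir was quantified by LC-MS-MS after acetonitrile protein precipitation, and the glucuronide by negative-mode SRM (m/z 619.1→316.0) with a d3 internal standard. Noncompartmental analysis used the linear trapezoidal rule.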

[7] = Drug level in healthy human urine at 400 mg, po Bid coadministered with atazanavir 400 mg, po qd for 1 week measured at 0-12 hrs post dose by LC-MS/MS analysis; type: ADME, organism-based; conditions: in vivo, in the assay text read “po qd” for “po Bid”
Procedure, shortened: (§3)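 Steady state was reached after 1 week of once-daily raltegravir 400 mg with atazanavir 400 mg in healthy adults. All urine was collected over 24 h after the witnessed dose and combined into 2-h pools. Raltegravir and raltegravir-glucuronide were assayed by LC-MS-MS, and amounts excreted were summed for 0–12 h and 12–24 h.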

[8] = Drug level in healthy human urine at 400 mg, po Bid coadministered with atazanavir 400 mg, po qd for 1 week measured at 12 to 24 hrs post dose by LC-MS/MS analysis; type: ADME, organism-based; conditions: in vivo, in the assay text read “po qd” for “po Bid”; procedure, shortened: as §3
[9] = Drug level in healthy human urine at 400 mg, po Bid for 1 week measured at 0-12 hrs post dose by LC-MS/MS analysis; type: ADME, organism-based; conditions: in vivo
Procedure, shortened: (§4)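 Healthy volunteers took raltegravir 400 mg twice daily for 1 week. After the witnessed dose, all urine was collected over 12 h and pooled into 2-h aliquots, then frozen at −70°C. Raltegravir and its glucuronide were measured by LC-MS-MS, and amounts were summed over 0–12 h. Values are geometric means of log10-transformed data.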

[10] = Apparent total plasma clearance in healthy human at 400 mg, po Bid for 1 week by LC-MS/MS analysis; type: ADME, organism-based
Procedure, shortened: (§5)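 Raltegravir 400 mg was given twice daily for 1 week, with 12-h plasma and urine profiles measured by LC-MS-MS. Apparent oral clearance was dose/AUC over the dosing interval. Renal clearance was the amount excreted in urine divided by plasma AUC over the same interval. Fe/F was Ae/(dose/F), with F unknown.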

[11] = Renal clearance in healthy human at 400 mg, po Bid for 1 week by LC-MS/MS analysis; type: ADME, organism-based; conditions: plasma, read-out: CL_renal; procedure, shortened: as §5
[12] = Apparent clearance of oral drug in healthy human assessed as drug excreted unchanged at 400 mg, po Bid for 1 week by LC-MS/MS analysis; type: ADME, organism-based; conditions: in vivo, read-out: Fraction excreted unchanged; procedure, shortened: as §5
[13] = Apparent total plasma clearance in healthy human at 400 mg, po Bid coadministered with atazanavir 400 mg, po qd for 1 week by LC-MS/MS analysis; type: ADME, organism-based; conditions: in the assay text read “po qd” for “po Bid”
Procedure, shortened: (§6)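 Once-daily raltegravir 400 mg with atazanavir 400 mg was given for 1 week, with plasma and urine collected over 24 h and assayed by LC-MS-MS. Clearances were computed noncompartmentally: CL/F = dose/AUC(τ), renal CL = urinary amount/plasma AUC over the same interval, and Fe/F = Ae/(dose/F).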

[14] = Renal clearance in healthy human at 400 mg, […] coadministered with atazanavir 400 mg, po qd for 1 week by LC-MS/MS analysis; type: ADME, organism-based; conditions: plasma, read-out: CL_renal; procedure, shortened: as §6
[15] = Apparent clearance of oral drug in healthy human assessed as drug excreted unchanged at 400 mg, po […] coadministered with atazanavir 400 mg, po qd for 1 week by LC-MS/MS analysis; type: ADME, organism-based; conditions: in vivo, read-out: Fraction excreted unchanged; procedure, shortened: as §6
Plasma [16] = experiment: Cmax in healthy human plasma assessed as raltegravir-glucoronide at 400 mg, po Bid for 1 week by LC-MS/MS analysis; type: ADME, organism-based; design: dose 400 mg, route oral; conditions: in vivo, 168 h; procedure, shortened: as §1
Plasma [17] = experiment: Ctau in healthy human plasma assessed as raltegravir-glucoronide at 400 mg, po Bid for 1 week by LC-MS/MS analysis; type: ADME, organism-based; conditions: in vivo, 168 h; procedure, shortened: as §1
Plasma [18] = experiment: Plasma concentration in healthy human assessed as raltegravir-glucoronide at 400 mg, po Bid for 1 week measured 12 hrs post dose by LC-MS/MS analysis; type: ADME, organism-based; conditions: in vivo; procedure, shortened: as §1
Homo sapiens [19] = experiment: AUC (0 to12 hrs) in healthy human assessed as raltegravir-glucoronide at 400 mg, po Bid for 1 week by LC-MS/MS analysis; type: ADME, organism-based, Plasma; design: dose 400 mg, time < 12 hr, route oral; conditions: in vivo, 12 h; procedure, shortened: as §1
Plasma [20] = experiment: Cmax in healthy human plasma assessed as raltegravir-glucoronide at 400 mg, […] coadministered with atazanavir 400 mg, po qd for 1 week by LC-MS/MS analysis; type: ADME, organism-based; design: dose 400 mg, route oral; conditions: in vivo, 168 h; procedure, shortened: as §2
Plasma [21] = experiment: Ctau in healthy human plasma assessed as raltegravir-glucoronide at 400 mg, […] coadministered with atazanavir 400 mg, po qd for 1 week by LC-MS/MS analysis; type: ADME, organism-based; conditions: in vivo, 168 h; procedure, shortened: as §2
Plasma [22] = experiment: Plasma concentration in healthy human assessed as raltegravir-glucoronide at 400 mg, po […] coadministered with atazanavir 400 mg, po qd for 1 week measured 12 hrs post dose by LC-MS/MS analysis; type: ADME, organism-based; conditions: in vivo; procedure, shortened: as §2
[23] = Drug level in healthy human urine assessed as raltegravir-glucoronide at 400 mg, […] coadministered with atazanavir 400 mg, po qd for 1 week measured at 0-12 hrs post dose by LC-MS/MS analysis; type: ADME, organism-based; conditions: in vivo; procedure, shortened: as §3
[24] = Drug level in healthy human urine assessed as raltegravir-glucoronide at 400 mg, […] coadministered with atazanavir 400 mg, po qd for 1 week measured at 12 to 24 hrs post dose by LC-MS/MS analysis; type: ADME, organism-based; conditions: in vivo; procedure, shortened: as §3
Homo sapiens [25] = experiment: AUC (12 to 24 hrs) in healthy human assessed as raltegravir-glucoronide at 400 mg, po […] coadministered with atazanavir 400 mg, po qd for 1 week by LC-MS/MS analysis; type: ADME, organism-based, Plasma; design: time 12-24 hr, dose 400 mg, route oral; conditions: in vivo; procedure, shortened: as §2
[26] = Drug level in healthy human urine assessed as raltegravir-glucoronide at 400 mg, po Bid for 1 week measured at 0-12 hrs post dose by LC-MS/MS analysis; type: ADME, organism-based; conditions: in vivo; procedure, shortened: as §4
Plasma [27] = experiment: Renal clearance in healthy human assessed as raltegravir-glucoronide at 400 mg, po Bid for 1 week by LC-MS/MS analysis; type: ADME, organism-based; conditions: in vivo, 168 h; procedure, shortened: as §5
Plasma [28] = experiment: Renal clearance in healthy human assessed as raltegravir-glucoronide at […] coadministered with atazanavir 400 mg, po qd for 1 week by LC-MS/MS analysis; type: ADME, organism-based; conditions: in vivo, 168 h; procedure, shortened: as §6
[29] = Ratio of drug level to raltegravir-glucoronide level in healthy human urine at 400 mg, po Bid for 1 week by LC-MS/MS analysis; type: ADME, organism-based; conditions: in vivo, 168 h; procedure, shortened: as §4
[30] = Ratio of drug level to raltegravir-glucoronide level in healthy human urine at 400 mg, po Bid coadministered with atazanavir 400 mg, po qd for 1 week by LC-MS/MS analysis; type: ADME, organism-based; conditions: in vivo, 168 h, in the assay text read “po qd” for “po Bid”; procedure, shortened: as §3
[31] = Cmax in healthy human plasma at 400 mg, po qd coadministered with atazanavir 400 mg, po qd for 1 week by LC-MS/MS analysis
[32] = Ctau in healthy human plasma at 400 mg, po qd coadministered with atazanavir 400 mg, po qd for 1 week by LC-MS/MS analysis
[33] = AUC (0 to12 hrs) in healthy human at 400 mg, po qd coadministered with atazanavir 400 mg, po qd for 1 week by LC-MS/MS analysis; conditions: plasma
[34] = AUC (12 to24 hrs) in healthy human at 400 mg, po qd coadministered with atazanavir 400 mg, po qd for 1 week by LC-MS/MS analysis; conditions: plasma
[35] = Plasma concentration in healthy human at 400 mg, po qd coadministered with atazanavir 400 mg, po qd for 1 week measured 12 hrs post dose by LC-MS/MS analysis

Q: With `Cc1nnc(C(=O)NC(C)(C)c2nc(C(=O)NCc3ccc(F)cc3)c(O)c(=O)n2C)o1` [RALTEGRAVIR] as the molecule, how does the Cmax [1] read?
A: 1020 ng/mL

Q: What about the concentration at 168 h [2] of the same molecule?
A: 46 ng/mL

Q: What about the concentration at 12 h [3] of the same molecule?
A: 46 ng/mL

Q: And the AUC at 12 h [4]?
A: 3530 ng·h/mL

Q: And the AUC tau at 168 h [5]?
A: 3530 ng·h/mL

Q: What about the AUC (Homo sapiens [6]) of the same molecule?
A: 6080 ng·h/mL

Q: What about the Drug uptake [7] of the same molecule?
A: 10.81 mg

Q: What about the Drug uptake [8] of the same molecule?
A: 0.41 mg

Q: What about the Drug uptake [9] of the same molecule?
A: 11.66 mg

Q: What about the CL/F [10] of the same molecule?
A: 1890 mL/min

Q: What about the CL renal at 168 h [11] of the same molecule?
A: 55 mL/min

Q: What about the dose excreted at 168 h [12] of the same molecule?
A: 2.9%

Q: And the CL/F [13]?
A: 1100 mL/min

Q: And the CL renal at 168 h [14]?
A: 39 mL/min

Q: And the dose excreted at 168 h [15]?
A: 3.5%

Q: And the Cmax (Plasma [16])?
A: 799 ng/mL

Q: What about the Ctau (Plasma [17]) of the same molecule?
A: 45 ng/mL

Q: And the Cp (Plasma [18])?
A: 45 ng/mL

Q: And the AUC (Homo sapiens [19])?
A: 3267 ng·h/mL

Q: What about the Cmax (Plasma [20]) of the same molecule?
A: 458 ng/mL

Q: And the Ctau (Plasma [21])?
A: 8 ng/mL

Q: And the Cp (Plasma [22])?
A: 41 ng/mL

Q: What about the Drug uptake [23] of the same molecule?
A: 84.51 mg

Q: And the Drug uptake [24]?
A: 7.03 mg

Q: And the AUC (Homo sapiens [25])?
A: 342 ng·h/mL

Q: What about the Drug uptake [26] of the same molecule?
A: 82.5 mg

Q: What about the CL_renal (Plasma [27]) of the same molecule?
A: 421 mL/min

Q: And the CL_renal (Plasma [28])?
A: 692 mL/min

Q: And the Ratio [29]?
A: 7.08

Q: What about the Ratio [30] of the same molecule?
A: 7.81

Q: What about the Cmax [31] of the same molecule?
A: 1400 ng/mL

Q: What about the concentration at 168 h [32] of the same molecule?
A: 18 ng/mL

Q: And the AUC at 12 h [33]?
A: 4660 ng·h/mL

Q: And the AUC [34]?
A: 875 ng·h/mL

Q: What about the concentration at 12 h [35] of the same molecule?
A: 69 ng/mL
